Measured values published in ChEMBL document CHEMBL1681681, “Synthesis and anti-migrative evaluation of moverastin derivatives” (Bioorg Med Chem Lett, 2011).

How the values were obtained:
[1] = Cytotoxicity against human EC17 cells assessed as cell viability by trypan blue dye; format: cell-based
Method in brief: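 EC17 cells are tested for viability by trypan blue dye exclusion. The 50% inhibitory concentration for viability is estimated from this assay.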

[2] = target: Protein farnesyltransferase (Homo sapiens, UniProt P49354+P49356); experiment: Inhibition of protein farnesyltransferase from human EC17 cells using [3H]FPP and […]-H-Ras; format: cell-based
Method in brief: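 FTase is partially purified from EC17 cells. It is incubated with [3H]-farnesylpyrophosphate plus recombinant GST-H-Ras as substrates, with or without test compound. Compounds are tested up to 100 µM.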

[3] = Antimigratory activity against human EC17 cells assessed as inhibition of migration after 24 hrs by chemotaxis cell chamber assay; format: functional, cell-based; conditions: EC17, 24 h
Method in brief: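 Chemotaxis chamber: EC17 cells in upper chamber with graded compound concentrations; lower chamber holds EC17-conditioned medium (from 24 h cultures in RPMI1640 + 1% FBS) as chemoattractant. After 24 h, cells migrated through the filter to its lower side are counted. Counts are mean SD of five fields. IC50 is derived from these counts.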

IC50 [2] [µM] | IC50 [3] [µM] | SMILES | IC50 [1] [µM]
> 100 | 4.57 | C=C(CC[C@H]1[C@@H](C)CCCC1(C)C)C(O)Cc1c(OC)cc(C)c(C=O)c1O (relative stereo) | 18
> 100 | 2 | Cc1cc(O)c2c(c1C=O)OCC(CC[C@H]1[C@@H](C)CCCC1(C)C)=CC2 (relative stereo) | 18
> 100 | 30 | C=C(C)C(O)Cc1c(O)cc(C)c(C=O)c1O (centres undefined) | > 130
> 100 | 2.17 | C=C(CC[C@H]1[C@@H](C)CCCC1(C)C)C(O)Cc1c(O)cc(C)cc1O (relative stereo) | 17
> 100 | 8.43 | C=C(CCC1CCCCC1)C(O)Cc1c(O)cc(C)c(C=O)c1O (centres undefined) | 87
> 100 | 7.22 | C=C(CC[C@@]1(C)[C@H](C)CCC(=O)[C@@H]1C)[C@H](O)Cc1c(O)cc(C)c(C=O)c1O [MOVERASTIN A] | > 77
> 100 | 21.4 | C=C(CC[C@@]1(C)[C@H](C)CCC(=O)[C@@H]1C)C(O)Cc1c(O)cc(C)cc1O (some centres undefined) | > 28
> 100 | 10.6 | C=C(CCc1c(C)cccc1C)C(O)Cc1c(O)cc(C)c(C=O)c1O (centres undefined) | 45
> 100 | 4.41 | C=C(CC[C@H]1[C@@H](C)CCCC1(C)C)C(=O)Cc1c(O)cc(C)c(C=O)c1O (relative stereo) | 18
> 100 | 7.53 | C=C(CC/C=C(\C)CCC=C(C)C)C(O)Cc1c(O)cc(C)c(C=O)c1O (centres undefined) | > 80
> 100 | 2.12 | Cc1cc(O)c(CC(O)C(C)CC[C@H]2[C@@H](C)CCCC2(C)C)c(O)c1C=O (relative stereo) | 16
14.7 | 1.98 | C=C(CC[C@H]1[C@@H](C)CCCC1(C)C)C(O)Cc1c(O)cc(C)c(C=O)c1O (relative stereo) | 46
> 100 | 6.52 | C=C(CCC12CC3CC(CC(C3)C1)C2)C(O)Cc1c(O)cc(C)c(C=O)c1O (centres undefined) | 55
